# Assay results gathered from unrelated publications.
# Cell line: NCI-H1299
# Observed: cell growth or viability
SMILES,test,setting,measurement,result
CN1C[C@H](C(=O)N[C@]2(C)O[C@@]3(O)[C@@H]4CCCN4C(=O)[C@H](Cc4ccccc4)N3C2=O)C[C@@H]2c3cccc4[nH]cc(c34)C[C@H]21,MTT,72 h,EC50,70 µM
Cc1c(-c2cccc(C(F)(F)F)c2)sc2[nH]c(=O)n([C@H](C)c3cccc4ccccc34)c(=O)c12,,10 µM,inhibition,> 80%
COc1ccccc1C#CCNCC(O)COc1cccc2[nH]c3ccccc3c12 (centres unmarked),CCK-8,72 h,IC50,> 100 µM
C/C(=N\O)c1ccc(-c2cccc(C#N)c2)c(Cl)c1O,MTT,"30 µM, 48 h",viability,82%
Cc1cc2c(cc1N1C(=O)c3cccc4c(CCCO)ccc(c34)C1=O)n(C)c(=O)n2C (racemic),resazurin,,GI50,> 10 µM
CCCc1ccc(OCC(O)CNC/C=C/c2ccccc2OC)cc1 (centres unmarked),CCK-8,72 h,IC50,11.4 µM
COc1ccc(-c2ccc(/C(C)=N/O)c(O)c2Cl)cc1C,MTT,"30 µM, 48 h",viability,76%
C=C(c1ccc(C(=O)O)cc1)c1cc2c(cc1C)C(C)(C)CCC2(C)C,MTT,72 h,EC50,44 µM
COc1cccc(-c2ccc(/C(C)=N/O)c(O)c2Cl)c1,MTT,"30 µM, 48 h",viability,90%
COc1ccccc1OCCN1CCOC(COc2cccc3[nH]c4ccccc4c23)C1 (centres unmarked),CCK-8,72 h,IC50,> 100 µM
COc1cc2c(Nc3ccc(NC(=O)c4ccccc4)cc3)ncnc2cc1OCCCN1CCOCC1,MTS,72 h,IC50,0.7 µM
